Reference: ChEMBL document CHEMBL4270594, “Design, synthesis and pharmacological evaluation of new 3-(1H-benzimidazol-2-yl)quinolin-2(1H)-one derivatives as potential antitumor agents” (Eur J Med Chem, 2018)
pIC50: −log10 of the molar value. The source made the active and inactive calls. The calls are words filed in the database; no cut-off is given here.

Assays:
HepG2 [1] = assay: Cytotoxicity against human HepG2 cells after 48 hrs by MTT assay; assay type: functional, cell-based; settings: HepG2, 48 h
How it was run: (§1)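 MTT cytotoxicity assay run against HepG2 and BEL-7404 liver cancer, SK-OV-3 ovarian, NCI-H460 large-cell lung cancer and HL-7702 normal liver cells. 5-fluorouracil and cisplatin served as positive controls. IC50 is given as mean ± SD of three repeat experiments.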

NCI-H460 = assay: Cytotoxicity against human NCI-H460 cells after 48 hrs by MTT assay; assay type: functional, cell-based; settings: NCI-H460, 48 h; how it was run: as §1
L02 = assay: Cytotoxicity against human HL-7702 cells after 48 hrs by MTT assay; assay type: cell-based; settings: L02, 48 h; how it was run: as §1
SK-OV-3 = assay: Cytotoxicity against human SKOV3 cells after 48 hrs by MTT assay; assay type: functional, cell-based; settings: SK-OV-3, 48 h; how it was run: as §1
BEL-7404 tumor cell line [2] = assay: Cytotoxicity against human Bel7404 cells after 48 hrs by MTT assay; assay type: functional, cell-based; settings: BEL-7404, 48 h; how it was run: as §1
BEL-7404 tumor cell line [3] = assay: Antitumor activity against human Bel7404 cells xenografted in Balb/c nude mouse assessed as tumor growth inhibition at 25 mg/kg/2 days, ip for 20 days measured on day 21 post last dose relative to control; assay type: functional; settings: BEL-7404, ip, read-out: TGI
BEL-7404 tumor cell line [4] = assay: Antitumor activity against human Bel7404 cells xenografted in Balb/c nude mouse assessed as relative tumor volume increment rate at 25 mg/kg/2 days, ip for 20 days measured on day 21 post last dose relative to control; assay type: functional
HepG2 [5] = assay: Upregulation of p53 protein expression in human HepG2 cells at 10 uM after 12 hrs by Western blot analysis; assay type: functional, cell-based

Row | Compound | pIC50 (HepG2 [1]) | pIC50 (NCI-H460) | pIC50 (L02) | pIC50 (SK-OV-3) | pIC50 (BEL-7404 tumor cell line [2]) | inhibition in vivo at 25 mg/kg (BEL-7404 tumor cell line [3]) [%] | T/C (BEL-7404 tumor cell line [4]) [%] | Activity (HepG2 [5])
1 | Cc1ccc2[nH]c(=O)c(-c3nc4cc([N+](=O)[O-])ccc4[nH]3)cc2c1 | < 4.00 | < 4.00 | < 4.00 | < 4.00 | < 4.00 | – | – | –
2 | Cc1ccc2[nH]c(=O)c(-c3nc4cc(Br)ccc4[nH]3)cc2c1 | < 4.00 | < 4.00 | < 4.00 | < 4.00 | < 4.00 | – | – | –
3 | O=c1[nH]c2ccccc2cc1-c1nc2cc(F)ccc2[nH]1 | 4.82 | 4.62 | < 4.00 | 4.74 | 4.56 | – | – | –
4 | Cc1ccc2[nH]c(=O)c(-c3nc4cc(F)ccc4[nH]3)cc2c1 | < 4.00 | < 4.00 | < 4.00 | < 4.00 | < 4.00 | – | – | –
5 | Cc1ccc2[nH]c(=O)c(-c3nc4ccccc4[nH]3)cc2c1 | < 4.00 | < 4.00 | < 4.00 | < 4.00 | < 4.00 | – | – | –
6 | O=c1[nH]c2ccccc2cc1-c1nc2cc([N+](=O)[O-])ccc2[nH]1 | < 4.00 | < 4.00 | < 4.00 | < 4.00 | < 4.00 | – | – | –
7 | COc1ccc2[nH]c(=O)c(-c3nc4ccccc4[nH]3)cc2c1 | < 4.00 | < 4.00 | < 4.00 | < 4.00 | < 4.00 | – | – | –
8 | COc1ccc2[nH]c(=O)c(-c3nc4cc(C)c(C)cc4[nH]3)cc2c1 | < 4.00 | < 4.00 | < 4.00 | < 4.00 | < 4.00 | – | – | –
9 | O=c1[nH]c2cc3c(cc2cc1-c1nc2cc(F)ccc2[nH]1)OCO3 | 4.91 | < 4.00 | < 4.00 | < 4.00 | 4.99 | – | – | –
10 | COc1ccc2[nH]c(=O)c(-c3nc4cc(F)ccc4[nH]3)cc2c1 | < 4.00 | < 4.00 | < 4.00 | < 4.00 | < 4.00 | – | – | –
11 | O=c1[nH]cc(F)c(=O)[nH]1 [FLUOROURACIL] | – | – | – | – | 4.40 | 34.5 | 56.1 | –
12 | O=c1[nH]c2cc3c(cc2cc1-c1nc2cc([N+](=O)[O-])ccc2[nH]1)OCO3 | < 4.00 | < 4.00 | < 4.00 | < 4.00 | < 4.00 | – | – | –
13 | O=c1[nH]c2ccccc2cc1-c1nc2ccccc2[nH]1 | 4.53 | < 4.00 | < 4.00 | 4.86 | < 4.00 | – | – | inactive
14 | Cc1ccc2[nH]c(=O)c(-c3nc4cc(C)c(C)cc4[nH]3)cc2c1 | < 4.00 | < 4.00 | < 4.00 | < 4.00 | < 4.00 | – | – | –
15 | O=c1[nH]c2ccccc2cc1-c1nc2cc(Br)ccc2[nH]1 | 4.97 | 4.77 | < 4.00 | 4.94 | 4.84 | – | – | –
16 | O=c1[nH]c2cc3c(cc2cc1-c1nc2cc(Br)ccc2[nH]1)OCO3 | < 4.00 | < 4.00 | < 4.00 | < 4.00 | < 4.00 | – | – | –
17 | COc1ccc2[nH]c(=O)c(-c3nc4cc(Cl)ccc4[nH]3)cc2c1 | < 4.00 | < 4.00 | < 4.00 | < 4.00 | < 4.00 | – | – | –
18 | Cc1ccc2[nH]c(=O)c(-c3nc4cc(Cl)ccc4[nH]3)cc2c1 | 4.58 | 4.44 | < 4.00 | 4.48 | 4.41 | – | – | –
19 | COc1ccc2[nH]c(=O)c(-c3nc4cc(Br)ccc4[nH]3)cc2c1 | < 4.00 | < 4.00 | < 4.00 | < 4.00 | < 4.00 | – | – | –
20 | Cc1cc2nc(-c3cc4ccccc4[nH]c3=O)[nH]c2cc1C | < 4.00 | < 4.00 | < 4.00 | < 4.00 | < 4.00 | – | – | –
21 | Cc1cc2nc(-c3cc4cc5c(cc4[nH]c3=O)OCO5)[nH]c2cc1C | 4.73 | 4.62 | < 4.00 | 4.97 | 4.80 | – | – | –
22 | O=c1[nH]c2cc3c(cc2cc1-c1nc2ccccc2[nH]1)OCO3 | 4.59 | < 4.00 | < 4.00 | 4.49 | < 4.00 | – | – | –
23 | COc1ccc2[nH]c(=O)c(-c3nc4cc([N+](=O)[O-])ccc4[nH]3)cc2c1 | < 4.00 | < 4.00 | < 4.00 | < 4.00 | < 4.00 | – | – | –
